Legend:
Mus musculus [1] = assay: Effective dose required to reduce the parasitemia in mice when compound administered with Tween-80 after 3 day postinfection; type: functional
Mus musculus [2] = organism: Mus musculus; assay: Effective dose required to reduce the parasitemia in mice by suppressive test after 4 day postinfection; type: functional
Method in brief: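 Peters 4-day suppressive test in P. berghei-infected mice with multiple daily oral doses. ED50/ED90 are given in (mg/kg)/day.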

Mus musculus [3] = assay: Survival of mice to 30-day postinfection with Plasmodium berghei upon 10 mg/kg peroral dose was determined; type: functional; conditions: route oral
Method in brief: (§1)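 P. berghei-infected MORO mice, groups of three, treated 1 day postinfection with a single dose (100 or 10 mg/kg, po or sc) dissolved or suspended in 3% ethanol/7% Tween-80. Activity is percent reduction in parasitemia on day 3 postinfection versus untreated controls. Survival time is compared with an untreated control group. Individual measurements generally differed by less than 10%.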

Mus musculus [4] = assay: Effective dose required to reduce the parasitemia in mice when compound administered with SSV after 3 day postinfection; type: functional
[5] = Bioavailability obtained after oral administration of 30 mg/kg (n=1); type: ADME, organism-based, Mus musculus; conditions: in vivo
Method in brief: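 Conscious, free-moving rats (n = 3 per group) were jugular- and carotid-cannulated the day before dosing under isoflurane, then fasted overnight. The iv dose was a 5 min jugular infusion in aqueous 0.1 M Captisol (10, 20 or 30 mg/kg). The oral dose was given by gavage as a suspension in 0.5% CMC/0.4% polysorbate 80/0.5% benzyl alcohol/0.9% NaCl (30, 50 or 80 mg/kg). Carotid blood was sampled over 7 h and plasma was obtained by centrifugation.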

[6] = Plasma half life period after intravenous administration ( 10 mg/kg ); conditions: rat
[7] = Plasma clearance after intravenous administration of 10 mg/kg; conditions: rat
[8] = Volume distribution after intravenous administration of 10 mg/kg; conditions: rat, in vivo
Mus musculus [9] = assay: Antimalarial activity (10 mg/kg, subcutaneously) given 1 day post infection of mice (Mus musculus) with Plasmodium berghei is its ability to reduce parasitemia on day 3 post infection; type: functional; method in brief: as §1
Mus musculus [10] = assay: Survival of mice to 30-day postinfection with Plasmodium berghei upon 10 mg/kg upon subcutaneous dose was determined; type: functional; method in brief: as §1
[11] = Plasma half life period after intravenous administration ( 20 mg/kg ); conditions: rat
[12] = Plasma clearance after intravenous administration of 20 mg/kg; conditions: rat
[13] = Volume distribution after intravenous administration of 20 mg/kg; conditions: rat, in vivo, read-out: Vd

| SMILES | ED90 (Mus musculus [1]) | ED90 (Mus musculus [2]) | Survival (Mus musculus [3]) [days] | ED90 (Mus musculus [4]) | bioavailability [5] [%] | half-life [6] [h] | clearance [7] [mL/min/kg] | Vd [8] [L/kg] | Reduction (Mus musculus [9]) [%] | Survival (Mus musculus [10]) [days] | half-life [11] [h] | clearance [12] [mL/min/kg] | Vd [13] [L/kg] |
| --- | --- | --- | --- | --- | --- | --- | --- | --- | --- | --- | --- | --- | --- |
| c1ccc(C2CCC3(CC2)OOC2(O3)C3CC4CC(C3)CC2C4)cc1 (stereo not drawn) | 3.2 (mg/kg)/day | 2.6 (mg/kg)/day | 12.6 | 5.7 (mg/kg)/day | 9.5 | 1.62 | 33 | 5 | 99.92 | 17.1 |  |  |  |
| C[C@H]1[C@@H](O)O[C@@H]2O[C@@]3(C)CC[C@H]4[C@H](C)CC[C@@H]1[C@@]24OO3 [ARTENIMOL] |  |  |  |  |  |  |  |  |  |  | 0.433 | 72 | 3 |

From ChEMBL document CHEMBL1140339, “Spiro and dispiro-1,2,4-trioxolanes as antimalarial peroxides: charting a workable structure-activity relationship using simple prototypes” (J Med Chem, 2005)
